Source: ChEMBL document CHEMBL2086292, “Chalcogenopyrylium compounds as modulators of the ATP-binding cassette transporters P-glycoprotein (P-gp/ABCB1) and multidrug resistance protein 1 (MRP1/ABCC1)” (J Med Chem, 2012)
Values joined by “and” are separate entries in the source; they are usually repeats but may differ in a detail not shown here. Identical values can stand only once.

Assays:
[1] = molecular target: T1, MRP1 (Multidrug resistance-associated protein 1) (Homo sapiens, UniProt P33527); assay: Inhibition of human MRP1 mediated uptake of [3H]E2-17betaG in HEK cell membrane vesicles at 30 uM by liquid scintillation counting relative to control; format: cell membranes, HEK293; details: HEK cell membrane vesicles with human MRP1, probe [3H]E2-17betaG
Outline: (§1)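 Inside-out membrane vesicles from HEK cells stably transfected with human MRP1. Vesicle protein (2 μg) incubated in Tris-sucrose buffer pH 7.4 with 400 nM [3H]E2-17βG, 4 mM ATP or AMP and 10 mM MgCl2, 3 min at 37 °C, in duplicate; DMSO ≤1% final. Stopped by ice-cold dilution and rapid filtration, then scintillation counted. ATP-dependent uptake taken as ATP minus AMP values; inhibition reported as percent.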

[2] = molecular target: P-gp (ABCB1) (Homo sapiens, UniProt P08183); assay: Induction of ATPase activity of human His10-tagged P-gp expressed in BHK cells assessed as inorganic phosphate release after 30 mins relative to control; format: cell-based; details: human His10-tagged P-gp expressed in BHK cells, read-out: FC
Outline: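 Human P-gp with C-terminal His10 tag, stably expressed in BHK cells, purified by Ni-chelate chromatography and mixed 1:1 with 10 mg/mL sheep brain phosphatidylethanolamine in TBS (10 mM Tris/HCl pH 7.4, 150 mM NaCl), then sonicated. Compound titrated, 30 min at 37 °C. Inorganic phosphate released from ATP measured. Vmax expressed as fold over basal activity; KM is the concentration giving half-maximal stimulation.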

[3] = molecular target: T1, MRP1 (Multidrug resistance-associated protein 1); assay: Inhibition of human MRP1-mediated uptake of [3H]E2-17betaG in HEK cell membrane vesicles at 1 uM by liquid scintillation counting relative to control; format: cell membranes, HEK293; details: HEK cell membrane vesicles with human MRP1, probe [3H]E2-17betaG; outline: as §1
[4] = test system: MDCK-II; assay: Inhibition of P-gp expressed in MDCK2-MDR1 cells at 25 uM by calcein AM accumulation assay relative to LSN 335984; format: cell-based
Outline: (§2)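 MDCKII cells transfected with wild-type human MDR1, seeded at 40000 cells/well and used on day 4. Washed in DPBS with 10 mM HEPES pH 7.4, then compound in the same buffer 30 min at 37 °C. Replaced with compound plus 0.5 μg/mL calcein AM for a further 20 min. Fluorescence read at Ex 485/Em 530 nm. Signal expressed relative to 5 μM LSN 335984, taken as complete inhibition; vehicle 0.25% DMSO. IC50 from 1:1 serial dilutions by variable-slope sigmoidal fit.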

[5] = molecular target: T1, MRP1 (Multidrug resistance-associated protein 1); assay: Inhibition of human MRP1-mediated uptake of [3H]E2-17betaG in HEK cell membrane vesicles at 10 uM by liquid scintillation counter; format: cell membranes, HEK293; details: HEK cell membrane vesicles with human MRP1, probe [3H]E2-17betaG; outline: as §1
[6] = Octanol-water partition coefficient, log P of the compound in PBS at pH 7.4 after 1 hr by shake flask method; format: physicochemical
Outline: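 Shake-flask method: saturated n-octanol solution shaken with an equal volume of PBS pH 7.4 for 3–5 min, then left to settle 1 h at 23 °C. Concentration in each layer measured spectrophotometrically.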

[7] = Normalized ratio of the compound assessed as ratio of PBA/AB in absence of LSN 335984 to ratio of PBA/AB in presence of LSN 335984 in MDCK2-MDR1 cells at 5 uM after 1 hr; format: ADME, cell-based, Canis lupus familiaris; details: dog, mdck-mdr1, 1 h
Outline: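 MDCKII-MDR1 cells seeded at 50000 cells/cm² on Transwell filters, used on day 6. Preincubated 30 min with 4.3 mg/mL BSA in DPBSH, with or without 5 μM LSN 335984. Compound (5 μM) added to the apical or basolateral donor chamber and incubated 1 h at 37 °C with nutation. Donor and receiver samples quantified by LC-MS/MS. AB and BA permeabilities calculated. Normalized ratio is the BA/AB ratio without inhibitor divided by the ratio with inhibitor.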

[8] = test system: P-glycoprotein (MDR1); assay: P-glycoprotein-mediated transport in MDCK2-MDR1 cells assessed as permeability across apical to basolateral side at 5 uM after 1 hr; details: dog, MDCK-MDR1
[9] = test system: P-glycoprotein (MDR1); assay: P-glycoprotein-mediated transport in MDCK2-MDR1 cells assessed as permeability across basolateral to apical side at 5 uM after 1 hr; details: dog, MDCK-MDR1
[10] = test system: MDCK-II; assay: Inhibition of P-gp expressed in MDCK2-MDR1 cells at 5 uM by calcein AM accumulation assay relative to LSN 335984; format: cell-based; outline: as §2
[11] = Inhibition of P-gp expressed in MDCK2-MDR1 cells by calcein AM accumulation assay; format: cell-based; details: MDCK-II
Outline: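 MDCKII cells transfected with wild-type human MDR1, seeded at 40000 cells/well and used on day 4. Washed in DPBS with 10 mM HEPES pH 7.4, then compound in the same buffer 30 min at 37 °C. Replaced with compound plus 0.5 μg/mL calcein AM for a further 20 min. IC50 from 1:1 serial dilutions by variable-slope sigmoidal fit.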

[12] = Inhibition of P-gp mediated [3H]VIN efflux in MDCK2-MDR1 cells by scintillation counter; format: cell-based; details: MDCK-II
Outline: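 MDCKII-MDR1 monolayers on Transwell filters, used on day 6. Rinsed in DPBSH, then preincubated 30 min at 37 °C with compound ([…]) in BSA/DPBSH. [3H]vinblastine (0.25 μCi/mL) plus compound added basolaterally and fresh compound solution added apically. Apical buffer replaced every 10 min; apical radioactivity counted by scintillation. IC50 fitted.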

[13] = molecular target: T1, MRP1 (Multidrug resistance-associated protein 1); assay: Inhibition of human MRP1 mediated uptake of [3H]E2-17betaG in HEK cell membrane vesicles at 5 uM by liquid scintillation counting relative to control; format: cell membranes, HEK293; details: HEK cell membrane vesicles with human MRP1, probe [3H]E2-17betaG
Outline: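 Inside-out vesicles from stably transfected HEK-MRP1 cells (2 μg protein) in Tris-sucrose buffer pH 7.4 with [³H]E₂17βG 400 nM, ATP or AMP 4 mM, MgCl₂ 10 mM, 3 min at 37 °C, compound at 5 μM; DMSO ≤1%; stopped by ice-cold dilution, rapid filtration, scintillation counting; ATP-dependent uptake = ATP minus AMP; duplicate wells.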

Sequence of P-gp (ABCB1) (P08183 whole entry): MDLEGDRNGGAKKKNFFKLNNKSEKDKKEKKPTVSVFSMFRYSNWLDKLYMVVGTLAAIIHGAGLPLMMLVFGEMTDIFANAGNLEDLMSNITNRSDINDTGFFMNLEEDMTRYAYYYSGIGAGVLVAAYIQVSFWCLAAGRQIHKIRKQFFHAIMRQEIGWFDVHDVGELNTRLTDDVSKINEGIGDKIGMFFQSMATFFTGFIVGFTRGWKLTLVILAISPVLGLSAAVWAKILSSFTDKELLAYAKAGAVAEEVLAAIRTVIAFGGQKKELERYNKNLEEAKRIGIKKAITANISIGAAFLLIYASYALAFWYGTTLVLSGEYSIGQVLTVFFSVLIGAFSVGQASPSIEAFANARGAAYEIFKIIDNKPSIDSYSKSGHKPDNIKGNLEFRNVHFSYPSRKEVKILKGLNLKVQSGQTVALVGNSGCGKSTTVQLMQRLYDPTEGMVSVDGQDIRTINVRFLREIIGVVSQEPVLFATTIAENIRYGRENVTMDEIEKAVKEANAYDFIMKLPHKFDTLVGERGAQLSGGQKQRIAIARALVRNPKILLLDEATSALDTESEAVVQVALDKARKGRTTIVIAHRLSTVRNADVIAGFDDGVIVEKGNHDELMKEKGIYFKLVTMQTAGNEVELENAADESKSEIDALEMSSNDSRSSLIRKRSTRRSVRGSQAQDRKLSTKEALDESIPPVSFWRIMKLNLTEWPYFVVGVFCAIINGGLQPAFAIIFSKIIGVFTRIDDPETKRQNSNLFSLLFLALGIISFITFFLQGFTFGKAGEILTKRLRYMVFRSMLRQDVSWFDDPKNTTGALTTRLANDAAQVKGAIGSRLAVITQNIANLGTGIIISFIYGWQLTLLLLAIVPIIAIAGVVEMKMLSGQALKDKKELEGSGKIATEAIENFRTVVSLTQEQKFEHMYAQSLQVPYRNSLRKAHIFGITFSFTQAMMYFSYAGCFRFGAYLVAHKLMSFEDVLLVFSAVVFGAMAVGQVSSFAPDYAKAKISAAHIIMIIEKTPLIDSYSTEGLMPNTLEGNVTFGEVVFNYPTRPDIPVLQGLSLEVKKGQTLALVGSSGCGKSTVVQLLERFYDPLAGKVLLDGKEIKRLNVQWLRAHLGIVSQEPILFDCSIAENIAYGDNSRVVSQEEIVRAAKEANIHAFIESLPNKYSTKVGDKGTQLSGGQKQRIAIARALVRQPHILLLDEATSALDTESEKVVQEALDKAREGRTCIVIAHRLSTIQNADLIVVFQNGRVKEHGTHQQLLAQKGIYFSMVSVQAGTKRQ
T1 sequence (P33527 whole entry): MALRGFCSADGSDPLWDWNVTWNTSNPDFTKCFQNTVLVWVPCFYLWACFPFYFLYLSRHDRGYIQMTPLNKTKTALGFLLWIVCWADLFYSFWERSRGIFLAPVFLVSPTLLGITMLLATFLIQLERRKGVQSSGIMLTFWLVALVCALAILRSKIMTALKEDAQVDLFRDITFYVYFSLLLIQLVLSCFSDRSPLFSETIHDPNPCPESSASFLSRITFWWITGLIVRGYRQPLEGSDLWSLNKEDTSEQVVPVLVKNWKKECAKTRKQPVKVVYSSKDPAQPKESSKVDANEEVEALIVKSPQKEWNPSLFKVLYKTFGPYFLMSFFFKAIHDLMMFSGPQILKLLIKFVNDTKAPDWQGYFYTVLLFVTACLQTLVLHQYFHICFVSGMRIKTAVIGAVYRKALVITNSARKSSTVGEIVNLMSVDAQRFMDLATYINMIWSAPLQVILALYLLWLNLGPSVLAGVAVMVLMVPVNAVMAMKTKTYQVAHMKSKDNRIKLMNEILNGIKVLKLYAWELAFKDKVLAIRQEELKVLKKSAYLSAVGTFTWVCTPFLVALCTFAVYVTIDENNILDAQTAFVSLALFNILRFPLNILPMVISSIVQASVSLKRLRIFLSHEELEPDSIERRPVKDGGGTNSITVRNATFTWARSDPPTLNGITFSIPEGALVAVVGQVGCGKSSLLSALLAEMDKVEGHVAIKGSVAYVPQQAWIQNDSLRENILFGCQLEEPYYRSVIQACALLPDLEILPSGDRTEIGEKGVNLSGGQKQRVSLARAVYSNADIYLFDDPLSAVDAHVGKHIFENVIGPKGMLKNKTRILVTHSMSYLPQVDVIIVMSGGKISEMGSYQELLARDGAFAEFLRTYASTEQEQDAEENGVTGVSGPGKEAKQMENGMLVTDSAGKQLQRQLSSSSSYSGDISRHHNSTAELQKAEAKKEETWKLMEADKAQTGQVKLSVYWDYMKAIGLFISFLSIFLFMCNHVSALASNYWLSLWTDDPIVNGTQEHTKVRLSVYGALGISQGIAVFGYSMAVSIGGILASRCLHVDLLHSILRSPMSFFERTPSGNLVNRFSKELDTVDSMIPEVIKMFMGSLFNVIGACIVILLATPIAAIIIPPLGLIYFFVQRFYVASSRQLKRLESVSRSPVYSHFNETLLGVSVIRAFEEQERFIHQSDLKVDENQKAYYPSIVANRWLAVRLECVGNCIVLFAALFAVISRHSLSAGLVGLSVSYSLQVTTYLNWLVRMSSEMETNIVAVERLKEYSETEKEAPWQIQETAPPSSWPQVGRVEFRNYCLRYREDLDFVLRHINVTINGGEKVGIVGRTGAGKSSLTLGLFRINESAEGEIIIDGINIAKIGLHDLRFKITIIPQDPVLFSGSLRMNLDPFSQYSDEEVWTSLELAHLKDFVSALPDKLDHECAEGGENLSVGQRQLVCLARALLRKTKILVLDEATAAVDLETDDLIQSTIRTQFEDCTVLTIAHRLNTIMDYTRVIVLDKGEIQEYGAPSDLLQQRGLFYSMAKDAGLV

| SMILES | inhibition at 30 µM [1] [%] | fold induction at 0.5 h [2] | inhibition at 1 µM [3] [%] | further results |
| --- | --- | --- | --- | --- |
| CN(C)c1ccc(-c2cc(-c3ccccc3)cc(C(C)(C)C)[s+]2)cc1 | 50 | 6.9 |  |  |
| CC(C)(C)c1cc(-c2ccc(C(=O)N3CCCCC3)s2)cc(C(C)(C)C)[s+]1.F[P-](F)(F)(F)(F)F |  | 5.5 | 0 | inhibition [4]: < 7%; inhibition at 10 µM [5]: 11%; logD at 1 h [6]: 0.2; Ratio [7]: 10; Papp A-B at 1 h, 5 µM [8]: 0.38 ×10⁻⁶ cm/s; Papp B-A at 1 h, 5 µM [9]: 5.9 ×10⁻⁶ cm/s |
| Cc1cc(C(C)(C)C)[o+]c(C(C)(C)C)c1 | 0 |  |  |  |
| Cc1cc(-c2ccccc2)[s+]c(-c2ccccc2)c1 |  |  | 0 |  |
| Cc1cc(-c2ccc(N(C)C)cc2)cc(-c2ccc(N(C)C)cc2)[se+]1 |  | 1.4 | 15 |  |
| CC(C)(C)c1cc(-c2ccc(C(=S)N3CCCCC3)s2)cc(C(C)(C)C)[s+]1 |  |  |  | inhibition [10]: 3.6%; inhibition [4]: 27% and < 7% |
| CC(C)(C)c1cc(-c2ccc(C(=S)N3CCCCC3)s2)cc(C(C)(C)C)[se+]1 | 81 | 4.3 |  |  |
| CCN(CC)C(=O)c1ccccc1-c1cc(C(C)(C)C)[se+]c(C(C)(C)C)c1 | 31 | 5.9 |  |  |
| Nc1ccc(-c2cc(-c3ccc(N4CCOCC4)cc3)cc(-c3ccc(N)cc3)[te+]2)cc1 |  |  | 8 |  |
| c1ccc(-c2cc(-c3ccc(N4CCOCC4)cc3)[te+]c(-c3ccc(N4CCOCC4)cc3)c2)cc1 | 89 | 4 |  |  |
| Nc1ccc(-c2cc(-c3ccc(N4CCOCC4)cc3)cc(-c3ccccc3)[te+]2)cc1 | 96 | 4.5 |  |  |
| CC(C)(C)c1cc(-c2ccc(C(=S)N3CCCCC3)s2)cc(C(C)(C)C)[s+]1.[Cl-] |  | 3.7 | 0 | inhibition at 10 µM [5]: 32%; logD at 1 h [6]: 0.7; Ratio [7]: 15; Papp A-B at 1 h, 5 µM [8]: 0.18 ×10⁻⁶ cm/s; Papp B-A at 1 h, 5 µM [9]: 30 ×10⁻⁶ cm/s |
| CN(C)c1ccc(-c2cc(-c3ccc(C(=S)N4CCCCC4)s3)cc(-c3ccc(N(C)C)cc3)[s+]2)cc1.[Cl-] |  | 5.7 | 25 | inhibition at 10 µM [5]: 81%; logD at 1 h [6]: 1.6; IC50 [11]: 34 µM; IC50 [12]: 6.6 µM; Ratio [7]: 8; Papp A-B at 1 h, 5 µM [8]: 0.11 ×10⁻⁶ cm/s; Papp B-A at 1 h, 5 µM [9]: 1.6 ×10⁻⁶ cm/s |
| CCN(CC)C(=O)c1ccccc1-c1cc(-c2ccc(N(C)C)cc2)[s+]c(C(C)(C)C)c1 | 43 | 13.5 |  | inhibition [10]: 2%; inhibition [4]: 13% |
| CN(C)c1ccc(-c2cc(-c3ccc(C(=O)N4CCCCC4)s3)cc(C(C)(C)C)[s+]2)cc1.F[P-](F)(F)(F)(F)F |  | 6.6 | 0 | inhibition at 10 µM [5]: 59%; logD at 1 h [6]: 1.4; IC50 [11]: 18 µM; Ratio [7]: 4; Papp A-B at 1 h, 5 µM [8]: 0.56 ×10⁻⁶ cm/s; Papp B-A at 1 h, 5 µM [9]: 2.2 ×10⁻⁶ cm/s |
| Cc1cc(C(C)(C)C)[se+]c(C(C)(C)C)c1 | 0 |  |  |  |
| CC(C)(C)c1cc(-c2ccc(C(=O)O)s2)cc(C(C)(C)C)[s+]1 |  | 3.5 | 8 | inhibition [10]: 0%; inhibition [4]: 0% |
| CN(C)c1ccc(-c2cc(-c3ccc(C(=O)N4CCCCC4)s3)cc(-c3ccc(N(C)C)cc3)[s+]2)cc1.F[P-](F)(F)(F)(F)F |  | 6 | 18 | inhibition at 10 µM [5]: 78%; logD at 1 h [6]: 2.1; IC50 [11]: 24 µM; IC50 [12]: 5.9 µM; Ratio [7]: 79; Papp A-B at 1 h, 5 µM [8]: 0.17 ×10⁻⁶ cm/s; Papp B-A at 1 h, 5 µM [9]: 62 ×10⁻⁶ cm/s |
| CN(C)c1ccc(-c2cc(-c3ccc(N(C)C)cc3)[se+]c(C(C)(C)C)c2)cc1 | 96 | 10.1 |  |  |
| CC(C)(C)c1cc(-c2ccccc2)cc(C(C)(C)C)[se+]1 |  | 1.4 | 0 |  |
| CC(C)(C)c1cc(-c2ccccc2)cc(C(C)(C)C)[te+]1 | 34 | 1.5 |  |  |
| CN(C)c1ccc(-c2cc(-c3ccc(C(=O)O)s3)cc(C(C)(C)C)[s+]2)cc1 | 96 | 13 |  |  |
| CN(C)c1ccc(-c2cc(-c3ccc(N(C)C)cc3)[te+]c(C(C)(C)C)c2)cc1 | 96 | 8.4 |  |  |
| CC(C)(C)c1cc(-c2ccccc2)cc(C(C)(C)C)[s+]1 | 33 | 2.9 |  | inhibition [10]: 0%; inhibition [4]: 1% |
| CCCCc1cc(-c2ccc(N(C)C)cc2)cc(-c2ccc(N(C)C)cc2)[s+]1 |  | 5.9 |  | inhibition at 5 µM [13]: 70% |
| CCN(CC)C(=O)c1ccccc1-c1cc(C(C)(C)C)[te+]c(C(C)(C)C)c1 | 45 | 6.9 |  |  |
| CC(C)(C)c1cc(-c2ccc(C(=S)N3CCCCC3)s2)cc(C(C)(C)C)[te+]1 |  | 7.4 |  | inhibition at 5 µM [13]: 50% |
| CN(C)c1ccc(-c2cc(-c3ccc(N(C)C)cc3)[s+]c(C(C)(C)C)c2)cc1 | 94 | 7.2 |  |  |
| CCN(CC)C(=O)c1ccccc1-c1cc(C(C)(C)C)[s+]c(C(C)(C)C)c1 | 34 | 7.9 |  | inhibition [10]: 0%; inhibition [4]: 0% |
